SMILES strings stand for the structures.

The test system of the test is OVA-sensitised Brown Norway rat. As to the kind of experiment: OVA-sensitised and challenged Brown Norway rat allergy model. The following applies: 1 mg/kg intratracheal, 24 h before and 24 h after OVA challenge. It is filed as in vivo. The method, boiled down:
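In OVA-sensitised Brown Norway rats, the test compound was given intratracheally 24 h before and 24 h after OVA challenge (5 sensitised-only, 9 dosed per point; or groups of eight). Alternatively, from 14 days post-sensitisation, rats received 1 mg/kg weekly for eight doses (10 per point), then aerosolised OVA 26 days later. BAL eosinophils and IL-13 were measured 48 h post-challenge. Results were given as mean±SEM; Mann-Whitney U test versus vehicle-dosed OVA controls.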

Consider `CCCC1O[C@@H]2C[C@H]3[C@@H]4CCC5=CC(=O)C=C[C@]5(C)[C@H]4[C@@H](O)C[C@]3(C)[C@]2(C(=O)CO)O1` (stereo partly shown) [budesonide], for which the “efficacy of acute dosing (BAL eosinophils, IL-13)” value is “demonstrated efficacy”.

These data come from PMC4769423 (BMJ Open Respiratory Research, 2016).
